Bioassay records as filed in PubChem.
Rows were chosen to be rich in hits. Some 5.9% of all compounds tested hit in one or more screens of this group.
GASC1 inh – inhibitors of human demethylase GASC-1 KDM4C; Q9H3R0; GST-KDM4C 2-372, H3K9me3 peptide, LANCE TR-FRET; 96,000 compounds, 0.15% hits; AID 720574; inhibition, % at 12.5 µM;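 active means mean replicate inhibition above about 25%, with at least 55% of replicates also reaching it, limit read from the data, passing the limit was not always enough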
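Material: N-terminal GST-fused human GASC-1 (KDM4C) fragment, residues 2-372. Input: 10 nM enzyme. Incubation: enzyme reaction 30 min, then detection 60 min, both room temperature. Doses: one test concentration per compound. Read-out basis: inhibition from TR-FRET ratio decrease. Detection: LANCE TR-FRET, excitation 340 nm, emissions 618 and 671 nm.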
Pf Dd2 growth – inhibitors of Plasmodium falciparum Dd2 growth; P. falciparum Dd2 growth, SYBR Green, 72 h; hits give low values; activity change, % at 10 µM; 94,000 compounds, 2.3% hits; AID 1159554; in the data active means activity change below about -80%
IDH1 mut inh – inhibitors of human IDH1 R132H; O75874; IDH1 R132H reductase, diaphorase/resazurin fluorescence, 60 min; 70,000 compounds, 0.18% hits; inhibition, % at 10 µM; in the data active means inhibition above about 34%
Target sequence (O75874 whole entry R132H): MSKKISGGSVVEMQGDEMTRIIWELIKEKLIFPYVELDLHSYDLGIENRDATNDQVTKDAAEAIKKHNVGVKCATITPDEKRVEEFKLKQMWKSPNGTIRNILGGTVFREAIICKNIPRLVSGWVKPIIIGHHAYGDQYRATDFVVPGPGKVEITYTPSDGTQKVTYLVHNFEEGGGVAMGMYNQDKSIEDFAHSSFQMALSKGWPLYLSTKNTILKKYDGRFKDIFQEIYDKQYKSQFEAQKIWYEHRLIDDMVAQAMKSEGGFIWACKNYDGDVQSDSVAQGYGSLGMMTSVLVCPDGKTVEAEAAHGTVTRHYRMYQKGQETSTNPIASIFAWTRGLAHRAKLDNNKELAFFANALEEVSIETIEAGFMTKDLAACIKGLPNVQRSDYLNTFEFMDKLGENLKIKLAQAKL
T cruzi growth – T. cruzi proliferation inhibition | T. cruzi beta-gal in NIH3T3, GalScreen luminescence, 90 h | inhibition, % at 8.34 µM | 77,000 compounds, 5.9% hits;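 active means mean inhibition above about 93%, with at least 55% of replicates each passing it, limit read from the data, passing the limit was not always enough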
Each line names hits and unclear results; the compound was inactive in the other large screens.

N#C[C@H]1[C@@H](c2ccc(-c3ccncc3)cc2)[C@@H](CO)N1C(=O)C1CCCC1	none (no result: IDH1 mut inh)
C[C@@H]1CN([C@@H](C)CO)C(=O)c2cc(NC(=O)c3ccccc3)ccc2O[C@@H](C)CCCCO[C@H]1CN(C)CC1CCCCC1	none
Cc1noc(C)c1S(=O)(=O)N(C)C[C@H]1OCCCC[C@H](C)Oc2ccc(NC(=O)Nc3ccc(C(F)(F)F)cc3)cc2C(=O)N([C@H](C)CO)C[C@@H]1C	T cruzi growth 102.1 (no result: IDH1 mut inh)
CO[C@@H]1CN(C)C(=O)c2cc(NC(=O)c3nc4ccccc4s3)ccc2OC[C@H](C)NC[C@H]1C	Pf Dd2 growth -84.5
C[C@@H]1CN([C@@H](C)CO)C(=O)c2cccc(NC(=O)CCCCCC(=O)Nc3ccccc3N)c2O[C@@H]1CN(C)C(=O)NC1CCCCC1	Pf Dd2 growth -86.5 (no result: T cruzi growth)
N#C[C@@H]1[C@@H](c2ccc(C#CC3CCCC3)cc2)[C@@H](CO)N1C(=O)c1cccc(F)c1	none (no result: IDH1 mut inh, T cruzi growth)
N#C[C@H]1[C@H](c2ccc(-c3ccccc3F)cc2)[C@H](CO)N1C(=O)c1ccccn1	none (no result: IDH1 mut inh)
C[C@@H]1CCCCO[C@@H](CN(C)C(=O)C2CCCCC2)[C@@H](C)CN([C@H](C)CO)C(=O)c2cc(NS(=O)(=O)c3ccc(Cl)cc3)ccc2O1	none (no result: IDH1 mut inh)
C[C@H]1CN([C@@H](C)CO)C(=O)c2cccc(NS(=O)(=O)c3cccs3)c2O[C@H]1CN(C)C(=O)Nc1ccc(F)cc1	none
O=C1Oc2cc(O)cc(O)c2[C@@H](c2ccc(O)cc2)[C@H]1[C@H]1C(=O)Oc2cc(O)cc(O)c2[C@H]1c1ccc(O)cc1	IDH1 mut inh 51.6 (no result: GASC1 inh, Pf Dd2 growth, T cruzi growth)
COc1ccc2c3c([nH]c2c1)[C@@H](CO)N(C(=O)c1ccncc1)CC31CCN(C)CC1	none (no result: IDH1 mut inh, T cruzi growth)
Cc1cccc(-c2ccc([C@@H]3[C@H](CO)N4CCCCN(CCC(F)(F)F)C[C@@H]34)cc2)c1	Pf Dd2 growth -81.3 (no result: IDH1 mut inh)
CCCN(C)C[C@H]1Oc2cc(C#Cc3ccc(F)cc3)ccc2S(=O)(=O)N([C@H](C)CO)C[C@H]1C	none
COC(=O)c1cccc(NC(=O)C(C(C)C)N2C(=O)c3ccccc3C2=O)c1 (configuration not stated)	none (no result: GASC1 inh, Pf Dd2 growth, T cruzi growth)
COc1ccccc1-c1ccc([C@@H]2[C@H](CO)N3CCCCN(C(=O)CN4CCOCC4)C[C@@H]23)cc1	none (no result: IDH1 mut inh)
CCCc1cn(CC[C@@H]2CC[C@@H](NS(=O)(=O)c3ccc(-c4ccccc4)cc3)[C@H](CO)O2)nn1	Pf Dd2 growth -93
COc1ccccc1NC(=O)N1CCCCN2[C@H](CO)[C@H](c3ccc(-c4cccc(C)c4)cc3)[C@H]2C1	Pf Dd2 growth -85.7 (no result: IDH1 mut inh)
O=C(C[C@@H]1C[C@@H]2c3cc(NC(=O)c4ccc5c(c4)OCO5)ccc3O[C@@H]2[C@H](CO)O1)NC1CCCC1	none
CN1c2ccc(C#Cc3cccnc3)cc2[C@@H]2[C@@H](CCN2C(=O)C2CCC2)[C@@H]1CO	Pf Dd2 growth -87 (no result: IDH1 mut inh, T cruzi growth)
C[C@H](CO)N1C[C@H](C)[C@H](CN(C)C(=O)Nc2ccc(C(F)(F)F)cc2)Oc2c(NC(=O)CCCCCC(=O)Nc3ccccc3N)cccc2C1=O	Pf Dd2 growth -88.6 (no result: T cruzi growth)
C[C@H](NC(=O)N(C)C[C@H]1OCc2ccccc2-c2c(n(C)c3ccccc23)C(=O)N([C@@H](C)CO)C[C@@H]1C)c1ccccc1	Pf Dd2 growth -81 (no result: IDH1 mut inh)
CC(C)CC#Cc1ccc2c(c1)O[C@@H](CN(C)Cc1ccc3c(c1)OCO3)[C@H](C)CN([C@@H](C)CO)S2(=O)=O	Pf Dd2 growth -81 (no result: GASC1 inh)
COc1ccccc1NC(=O)N1CCCCN2[C@H](CO)[C@H](c3ccc(C#Cc4ccccc4)cc3)[C@H]2C1	none (no result: IDH1 mut inh)
C[C@H]1CN([C@@H](C)CO)C(=O)c2cc(NC(=O)CCC(F)(F)F)ccc2O[C@@H]1CN(C)Cc1ccc(C(=O)Nc2ccccc2N)cc1	Pf Dd2 growth -85.8 (no result: T cruzi growth)
COc1ccccc1C#Cc1ccc([C@H]2[C@@H](CO)N3CCCCN(S(C)(=O)=O)C[C@H]23)cc1	none (no result: IDH1 mut inh)
C[C@H]1CN([C@@H](C)CO)C(=O)Cc2cc(NC(=O)C3CC3)ccc2O[C@@H]1CN(C)Cc1ccc(-c2ccccc2)cc1	none
Cc1noc(C)c1S(=O)(=O)Nc1ccc2c(c1)CC(=O)N([C@@H](C)CO)C[C@H](C)[C@H](CN(C)CC1CC1)O2	none
O=C(Nc1ccccc1)c1ccc(S(=O)(=O)NCc2ccncc2)cc1	none (no result: GASC1 inh, Pf Dd2 growth, T cruzi growth)
C[C@@H]1CN([C@H](C)CO)C(=O)c2cc(-c3ccc(C#N)cc3)cnc2O[C@H]1CN(C)C(=O)Nc1ccc(C(F)(F)F)cc1	Pf Dd2 growth -94.3 (no result: IDH1 mut inh, T cruzi growth)
COc1ccc(CN2C[C@H](C)[C@@H](OC)CN(C)C(=O)c3cc(NC(=O)c4nc5ccccc5s4)ccc3OC[C@@H]2C)cc1	Pf Dd2 growth -85 (no result: T cruzi growth)
C[C@@H]1CN([C@@H](C)CO)C(=O)c2c(c3ccccc3n2C)-c2ccccc2CO[C@H]1CN(C)S(C)(=O)=O	none (no result: IDH1 mut inh)
Cc1ccc(S(=O)(=O)N(C)C[C@H]2OCCCC[C@H](C)Oc3ccc(NC(=O)C4CCCCC4)cc3C(=O)N([C@@H](C)CO)C[C@@H]2C)cc1	Pf Dd2 growth -82
C[C@@H]1CN([C@@H](C)CO)C(=O)c2c(c3ccccc3n2C)-c2ccccc2CO[C@@H]1CN(C)C(=O)[C@H](C)c1ccccc1	Pf Dd2 growth -87 (no result: IDH1 mut inh, T cruzi growth)
COc1ccc(NC(=O)Nc2ccc3c(c2)C(=O)N([C@H](C)CO)C[C@@H](C)[C@H](CN(C)Cc2ccc(C(F)(F)F)cc2)O3)cc1	none
CCOC(=O)N(C)C[C@H]1OCc2cnnn2CCCC(=O)N([C@H](C)CO)C[C@@H]1C	none
COc1ccc(NC(=O)Nc2ccc3c(c2)C(=O)N([C@H](C)CO)C[C@H](C)[C@@H](CN(C)Cc2ccc(C(F)(F)F)cc2)OCCCC[C@@H](C)O3)cc1	none
COc1ccc(CN(C)C[C@H]2OCCCC[C@H](C)Oc3ccc(NC(=O)Nc4c(C)noc4C)cc3C(=O)N([C@@H](C)CO)C[C@H]2C)cc1	none
O=C(N[C@H]1C[C@@H]2O[C@H](CO)CC[C@@H]2O[C@@H]1CCc1ccc(C#CC2CC2)cc1)c1cccc(F)c1	none (no result: GASC1 inh, IDH1 mut inh, T cruzi growth)
COc1ccc2c3c([nH]c2c1)[C@H](CO)N(C(=O)C1CCCCC1)CC31CCN(Cc2nccs2)CC1	Pf Dd2 growth -88 (no result: IDH1 mut inh, T cruzi growth)
N#C[C@H]1[C@@H](c2ccc(C#Cc3cccc(F)c3)cc2)[C@@H](CO)N1C(=O)C1CCC1	none (no result: IDH1 mut inh, T cruzi growth)
CN1c2ccc(C#Cc3cccnc3)cc2[C@@H]2[C@@H](CCN2S(=O)(=O)c2ccccc2F)[C@@H]1CO	Pf Dd2 growth -88 (no result: IDH1 mut inh)
COc1ccccc1NC(=O)N1CCCCN2[C@H](C1)[C@@H](c1ccc(-c3cccc(F)c3)cc1)[C@@H]2CO	none (no result: IDH1 mut inh)
O=C(CCCCCC(=O)N/N=C/c1cc(O)ccc1O)NO	IDH1 mut inh 68.8 (no result: GASC1 inh, Pf Dd2 growth, T cruzi growth)
C/C=C/c1ccc2c(c1)O[C@H](CN(C)Cc1ccc(C(=O)O)cc1)[C@@H](C)CN([C@H](C)CO)S2(=O)=O	Pf Dd2 growth -86 (no result: T cruzi growth)
COc1ccc2c3c(n(C)c2c1)[C@@H](CO)N(CC1CCCCC1)CC31CCN(Cc2nccs2)CC1	Pf Dd2 growth -90 (no result: IDH1 mut inh, T cruzi growth)
C[C@@H]1CN([C@@H](C)CO)C(=O)c2cccc(NC(=O)Nc3ccc(C(F)(F)F)cc3)c2O[C@@H]1CN(C)Cc1ccc(C(=O)Nc2ccccc2N)cc1	Pf Dd2 growth -91 (no result: IDH1 mut inh, T cruzi growth)
COc1cccc(C#Cc2ccc([C@H]3[C@@H](CO)N(C(=O)C4CCC4)[C@H]3C#N)cc2)c1	Pf Dd2 growth -86
